Assay results as given in ChEMBL document CHEMBL1133940, “A novel class of inhibitors for steroid 5alpha-reductase: synthesis and evaluation of umbelliferone derivatives” (Bioorg Med Chem Lett, 2001).
Several values for one entry are separate records, joined by “and”; a condition that tells them apart may be missing. Equal values may be shown once.

Target: T1, 3-oxo-5-alpha-steroid 4-dehydrogenase 1 (Homo sapiens, UniProt P18405)
T1 sequence (P18405 whole entry): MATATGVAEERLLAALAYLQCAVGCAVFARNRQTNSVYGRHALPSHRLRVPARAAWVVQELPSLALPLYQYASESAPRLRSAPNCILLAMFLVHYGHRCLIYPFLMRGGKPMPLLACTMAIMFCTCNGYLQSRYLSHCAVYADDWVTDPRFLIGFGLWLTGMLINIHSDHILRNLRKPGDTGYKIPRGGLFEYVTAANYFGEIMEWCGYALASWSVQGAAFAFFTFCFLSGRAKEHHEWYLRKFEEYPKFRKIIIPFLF
Experiment: Inhibitory activity against 5-alpha-reductase type 1 in cell culture system using LNCaP cells (androgen-sensitive human prostatic cancer cell line)
Format: cell-based
Method in brief: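 LNCaP cells (express 5aR-1 only) seeded at 2×10⁵ cells/mL/well, grown 24 h in medium with 5% hormone-free FBS. Then exposed to [³H]-testosterone plus test sample (final 0.5% DMSO) for 18 h. Medium extracted with ethyl acetate, [³H]-T and [³H]-DHT separated by TLC. Conversion = DHT radioactivity/(T+DHT). IC50 ([…]) relative to 0.5% DMSO control.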

Row | IC50 | Compound
1 | > 99.9 µM | C#CCOc1ccc2ccc(=O)oc2c1
2 | 8.41 µM and 8.4 µM | C=CCc1cc2ccc(=O)oc2cc1O
3 | 0.49 µM | C=CCc1c(OC(=O)c2ccccc2)ccc2ccc(=O)oc12
4 | > 123 µM | O=c1ccc2ccc(O)cc2o1 [UMBELLIFERONE]
5 | 1.3 µM | C=CC(C)(C)Oc1ccc2ccc(=O)oc2c1
6 | 0.622 µM and 0.62 µM | C=CCc1c(OC(=O)Nc2ccccc2)ccc2ccc(=O)oc12
7 | 50.3 µM | C=CCc1c(OC(C)(C)C=C)ccc2ccc(=O)oc12
8 | > 14.9 µM | C#CC(C)(C)Oc1ccc2ccc(=O)oc2c1CC=C
9 | > 87.6 µM | C#CC(C)(C)Oc1ccc2ccc(=O)oc2c1
10 | > 18.5 µM | C=CCc1c(OC)ccc2ccc(=O)oc12
11 | > 98.9 µM | C=CCOc1ccc2ccc(=O)oc2c1 [7-ALLYLOXYCOUMARIN]
12 | 0.819 µM and 0.82 µM | C=CCc1c(OC(C)=O)ccc2ccc(=O)oc12
13 | > 13.7 µM | C=CCc1c(OCc2ccccc2)ccc2ccc(=O)oc12
14 | > 77.4 µM | C=CCc1c(OCC(C)=O)ccc2ccc(=O)oc12
15 | 0.989 µM and 0.99 µM | C=CCc1c(O)ccc2ccc(=O)oc12
16 | > 81.2 µM | C=CCc1c(OCCO)ccc2ccc(=O)oc12

Row | Compound | IC50
17 | CC(C)(C)NC(=O)[C@H]1CC[C@H]2[C@@H]3CC[C@H]4NC(=O)C=C[C@]4(C)[C@H]3CC[C@]12C [FINASTERIDE] | 53.1 µM and 53 µM
